Results pooled from the literature.
Each line is one published result; the experiments were not run side by side.
FGFR3: Fibroblast growth factor receptor 3 (FGFR3, Homo sapiens, UniProt P22607)
FGFR3 G697C: Fibroblast growth factor receptor 3 (FGFR3, Homo sapiens, UniProt P22607, G697C)

Structure (SMILES)	target	observed	method	tested at	remaining binding [%]
COc1ccc2c(c1)O[C@@H](c1ccc(OC)c(OC)c1)C[C@H]2NC(=O)C1(c2ccc3c(c2)OC(F)(F)O3)CC1	FGFR3	cell-free assay	competition with immobilised ligand	1 µM	89
C[C@@H](c1ccc(-n2cnc3c(N)ncnc32)cc1)N1CCc2nn(C)c(Cc3ccccc3)c2C1=O	FGFR3 G697C	binding	competition with immobilised ligand	0.1 µM	96
CN1CCN(c2ccc(Nc3nccc(-c4cccc([N+](=O)[O-])c4)n3)cc2C(F)(F)F)CC1	FGFR3 G697C	binding	–	10 µM	63
COc1cnc(Nc2cccc(S(N)(=O)=O)c2)nc1N1CCN(c2ccccc2)CC1	FGFR3 G697C	binding	competition with immobilised ligand	1 µM	100
N#Cc1ccccc1CSc1nnc2c(n1)[nH]c1ccccc12	FGFR3	binding	competition with immobilised ligand	10 µM	88
COc1ncc2cc3ccccc3nc2c1C#N	FGFR3 G697C	cell-free assay	competition with immobilised ligand	5 µM	96
C=CC(=O)N1CCC(C(=O)NCC(=O)N2CCN(c3nc(-c4cnc(N)nc4C(F)F)nc(N4CCOCC4)n3)CC2)CC1	FGFR3 G697C	binding	competition with immobilised ligand	1 µM	99
CNC(=O)[C@@H]1CC[C@@H](n2c(-c3ccc4cnccc4c3)nc3ccc(C(=O)NCc4cccc(C(N)=O)c4)cc32)C1	FGFR3 G697C	binding	competition with immobilised ligand	1 µM	93
CCN1CCN(Cc2ccc(C(=O)Nc3ccc(C)c(Oc4ccc5c(c4)CC(=O)N5)c3)cc2C(F)(F)F)CC1	FGFR3 G697C	binding	competition with immobilised ligand	1 µM	88
CS(=O)(=O)c1cc(C2(NC(=O)c3cncc4c3cnn4-c3ccc(F)cc3)CC2)ccn1	FGFR3	cell-free assay	competition with immobilised ligand	1 µM	100
COc1cnc(Nc2cccc(S(N)(=O)=O)c2)nc1N1CCN(c2ccccc2)C(=O)C1	FGFR3 G697C	binding	competition with immobilised ligand	1 µM	92
O=C(NCCCN1CCOCC1)c1ccc(Nc2ncc(Cl)c(-c3ccc(Cl)s3)n2)cc1	FGFR3	binding	competition with immobilised ligand	1 µM	41
Nc1ncc2c(n1)-c1c([nH]c3ccc(C#CC4CC4)cc13)CCCC2	FGFR3 G697C	binding	competition with immobilised ligand	1 µM	100
O=C(c1ccc(Nc2ncc(Cl)c(-c3cc4ccccc4s3)n2)cc1)N1CCC(N2CCCC2)CC1	FGFR3	binding	competition with immobilised ligand	1 µM	38
CN(c1nccc(-c2cnn3ncccc23)n1)C1CC1	FGFR3	binding	–	1 µM	98
CN(C)C(=O)Cn1cc(-c2nc([C@@](C)(c3ccc(-c4cnc(N)nc4)cc3)C3CC3)no2)cn1	FGFR3 G697C	cell-free assay	competition with immobilised ligand	1 µM	89
O=C(c1ccc(Nc2ncc(Cl)c(-c3ccc(Cl)s3)n2)cc1)N1CCC(N2CCCC2)CC1	FGFR3	binding	competition with immobilised ligand	1 µM	19
CCCOc1ccc([C@H]2[C@H](C(=O)O)[C@@H](c3ccc4c(c3)OCO4)CN2CC(=O)Nc2c(CC)cccc2CC)cc1	FGFR3 G697C	cell-free assay	competition with immobilised ligand	1 µM	85

Structure (SMILES)	target	observed	method	tested at	remaining binding [%]
O=C(Nc1c[nH]nc1C(=O)NC1CCNCC1)c1cc(F)cc(F)c1	FGFR3 G697C	binding	competition with immobilised ligand	1 µM	100
CSc1cccnc1N1CCN(Cc2nc3ccccc3[nH]2)CC1	FGFR3 G697C	cell-free assay	competition with immobilised ligand	1 µM	100
O=C(NCC1CCOCC1)c1n[nH]cc1NC(=O)c1c(F)cccc1F	FGFR3 G697C	binding	competition with immobilised ligand	1 µM	100
C[C@@H]1CCN(c2nccc(-c3cnn4ncccc34)n2)C1	FGFR3	binding	–	1 µM	90
O=C(NCCCN1CCOCC1)c1ccc(Nc2nccc(-c3cc4ccccc4s3)n2)cc1	FGFR3	binding	competition with immobilised ligand	1 µM	94
COc1ccc2cc(OCC3(C(=O)O)CN(C(=O)c4ccc(F)cc4)C3)ccc2c1	FGFR3	cell-free assay	competition with immobilised ligand	1 µM	100
F[C@@H]1CCN(c2nccc(-c3cnn4ncccc34)n2)C1	FGFR3 G697C	binding	–	1 µM	79
c1cncc(-c2cccc(Nc3nccc(NC4CCCCC4)n3)c2)c1	FGFR3 G697C	binding	competition with immobilised ligand	10 µM	51
CC1CCCN1c1nccc(-c2cnn3ncccc23)n1 (centres unmarked)	FGFR3	binding	–	1 µM	100
O=C(c1ccc(Nc2nccc(-c3cc4ccccc4s3)n2)cc1)N1CCC(N2CCCC2)CC1	FGFR3	binding	competition with immobilised ligand	1 µM	87
CN(C)c1nccc(-c2cnc3ncccn23)n1	FGFR3 G697C	binding	–	1 µM	99
O=C(NCc1ncc(C(F)(F)F)cc1Cl)c1ccc2c(c1)C1(CCS(=O)(=O)CC1)[C@H](C1CC1)N2S(=O)(=O)c1ccc(F)cc1	FGFR3 G697C	cell-free assay	competition with immobilised ligand	1 µM	100
N[C@@H]1CCN(c2nccc(-c3cnn4ncccc34)n2)C1	FGFR3 G697C	binding	–	1 µM	100
C[C@@H]1CN(c2ccc3ncc(-c4ccc5[nH]nc(C6CC6)c5c4)n3n2)C[C@H](C)O1	FGFR3	binding	competition with immobilised ligand	0.5 µM	100
Cc1cc(-n2nc(Cc3cc(F)cc(C(F)(F)F)c3)nc2C)ccc1C(N)=O	FGFR3 G697C	cell-free assay	competition with immobilised ligand	1 µM	100
Cc1cnc(Nc2ccc(C(=O)N3CCC(N4CCCC4)CC3)cc2)nc1-c1cc2ccccc2s1	FGFR3	binding	competition with immobilised ligand	1 µM	23
c1cnn2ncc(-c3ccnc(N4CCC45COC5)n3)c2c1	FGFR3	binding	–	1 µM	100
